Bioassay records (PubChem BioAssay)
CHRM5 PAM = CHRM5 positive allosteric modulation | P08912 | CHO-K1 hM5, Fluo-8 calcium, ACh EC20 PAM; 0% = ACh EC20, 100% = ACh EC100 | activation, % at 3 µM | actives 0.3% (n = 360,000);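 active means activation above the run cutoff, the mean activation of all test compounds plus 3 SD, cut at about 18% in these data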
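system = human M5 receptor in CHO-K1 cells | compound = one concentration, 3 µM final (nominal) | schedule = Post-acetylcholine fluorescence recording 140 s | signal = Fluo-8 calcium dye fluorescence, kinetic read | benchmarks = low control EC20 acetylcholine (0%), high control EC100 acetylcholine (100%) | repeats = singlicate, one well per test compound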
CHRM4 antagonist = blocks acetylcholine activation of human M4 receptor; CHO-hM4 cells, ACh EC80, Fluo-8 calcium fluorescence; inhibition, % at 3 µM; actives 0.73% (n = 360,000); AID 624125;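 active means inhibition above its plate's cutoff, the mean inhibition of sample wells plus 3 SD, cut at about 27% in these data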
Target sequence (P08173 whole entry, looked up): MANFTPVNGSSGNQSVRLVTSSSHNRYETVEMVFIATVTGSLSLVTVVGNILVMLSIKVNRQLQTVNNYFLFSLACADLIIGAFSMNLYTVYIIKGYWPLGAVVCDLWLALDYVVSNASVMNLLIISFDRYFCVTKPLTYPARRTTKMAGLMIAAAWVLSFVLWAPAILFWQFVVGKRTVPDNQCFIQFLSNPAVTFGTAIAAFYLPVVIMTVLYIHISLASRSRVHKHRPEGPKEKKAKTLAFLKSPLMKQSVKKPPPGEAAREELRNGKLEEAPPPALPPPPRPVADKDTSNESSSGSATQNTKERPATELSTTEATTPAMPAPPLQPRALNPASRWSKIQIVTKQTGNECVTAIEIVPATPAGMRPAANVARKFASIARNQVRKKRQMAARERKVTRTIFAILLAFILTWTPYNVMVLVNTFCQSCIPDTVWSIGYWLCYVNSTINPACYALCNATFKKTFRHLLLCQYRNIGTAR
M5 antag = blocks acetylcholine activation of human M5 receptor; P08912; CHO-hM5 cells, Fluo-8 calcium fluorescence, ACh EC80; inhibition, % at 3 µM; actives 0.59% (n = 360,000); AID 624040;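 active means inhibition above a per-plate cutoff, the mean of that plate's test compounds plus 3 SD, cut at about 27% in these data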
CHRM5 agonist = agonists of human muscarinic M5 receptor (CHRM5); actives 0.19% (n = 360,000); activation, % at 3 µM; P08912; CHO-K1 hM5 cells, Fluo-8 calcium fluorescence; 0% DMSO wells, 100% maximal acetylcholine response;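 active means activation above the run's mean over test compounds plus 3 SD, cut at about 23% in these data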;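 further: signal is peak over basal fluorescence ratio across the kinetic read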
CHRM4 PAM = CHRM4 positive allosteric modulation; P08173; CHO-K1 hM4/Gqi5, Fluo-8 calcium fluorescence, ACh EC20; 0% = ACh EC20, 100% = maximal ACh; activation, % at 3 µM; actives 0.4% (n = 360,000); AID 624126;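 active means activation above its plate's cutoff, the mean activation of sample wells plus 3 SD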
CHRM4 agonist = CHRM4 agonism in calcium assay. CHO-K1 hM4/Gqi5, Fluo-8 calcium fluorescence; vehicle 0%, full acetylcholine response 100%. activation, % at 3 µM. P08173. actives 0.14% (n = 360,000);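 active means activation above the run mean over all test wells plus 3 SD, cut at about 32% in these data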;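 further: peak over basal fluorescence ratio per well then scaled between controls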
Numbers stand for hits; n = inactive; + = active, no number. This is a sample that favours compounds with a hit; in the whole collection about 1.9% have one here.

SMILES	CHRM5 PAM	CHRM4 antagonist	M5 antag	CHRM5 agonist	CHRM4 PAM	CHRM4 agonist
CCC1CCCCN1C(=S)NC(=O)c1cccs1 (stereo not drawn)	n	n	n	n	n	n
Cc1noc(C)c1C(=O)Nc1ccc(S(=O)(=O)N2CCC(C)CC2)cc1	n	n	n	n	n	n
CC(=O)CCc1ccc(OCCCCN2CCC(Cc3ccccc3)CC2)cc1	n	75.0	n	n	n	n
NCCc1nnc(SCC(N)=O)o1	n	n	n	n	n	n
C#CCOCCOCCOCCNc1nc(N2CCN(C(=O)CCCCCCCCCCNC(=O)[C@H](CCCCN)n3cc(C)nn3)CC2)nc(N2CCN(C(=O)CCCCCCCCCCNC(=O)[C@@H]([C@H](C)O)n3cc(C)nn3)CC2)n1	n	n	n	n	n	n
COc1ccc(S(=O)(=O)NCC2CCCN(Cc3ccc(O)cc3)C2)cc1 (stereo not drawn)	n	n	n	n	n	n
O=C(CNC1CCCCC1)Nc1cccc([N+](=O)[O-])c1	n	n	n	n	n	n
CC(C)C(=O)Nc1ccc2c(c1)nc(CCN1CCCCC1)n2C	n	n	n	n	n	n
CCOC(=O)c1sc2nc(C)nc(NCc3cccnc3)c2c1C	n	n	n	n	n	n
CCCn1c(Cc2ccccc2)n[nH]c1=S	n	n	n	n	n	n
Cc1ccc(C(C)C)cc1OCC(=O)NNC(=O)Nc1ccccc1	n	61.0	n	n	n	n
Cc1onc(-c2c(F)cccc2Cl)c1C(=O)Nc1cc(S(=O)(=O)N2CCCCC2)ccc1O	n	27	n	n	n	n
COc1cc(OC)cc(C(=O)Nc2ccc3c(c2)n(C)c(=O)n3C)c1	n	n	n	n	n	n
CCC(=O)C1CCCN(C(=O)CCc2nnc(C3(c4ccc(Cl)cc4)CCC3)o2)C1 (stereo not drawn)	n	n	n	n	21	n
Cn1c(=O)[nH]c(=O)c2c1nc(CN1CCN(c3ccccc3F)CC1)n2CCCc1ccccc1	n	n	n	n	22.2	n
COc1ccc([N+](=O)[O-])cc1NC(=O)C(C)OC(=O)c1ccccn1 (stereo not drawn)	n	n	n	n	n	n
O=C(O)c1ccc(CNCc2ccccc2Cl)cc1	n	n	n	n	n	n
CC(CCc1ccc(O)cc1)NCCC(c1ccccc1)c1ccccc1 (stereo not drawn)	n	32	n	n	n	33
Cc1ccc(NC(=O)c2sc3nc(C)cc(C)c3c2N)cc1	n	n	n	n	16	n
CCOC(=O)c1sc(=S)n(-c2ccccc2)c1C	n	n	n	n	n	n
CCCC1(c2ccccc2)NC(=O)N(CC(=O)NCc2ccc(OC)cc2)C1=O (stereo not drawn)	n	n	n	n	21.0	n
CCn1nc(C)c(CNC(=O)CC2C(=O)NCCN2CC(C)C)c1C (stereo not drawn)	n	n	n	n	n	n
Cc1oc2nc(SCC(=O)N3CCCCC3)nc(N)c2c1C	n	n	n	n	19.8	n
CCCC(CCC)C(=O)OC1C[C@H]2CC[C@@H](C1)[N+]2(C)C (stereo partly drawn)	n	99	98	n	n	n
O=C(c1ccc(OC2CCN(Cc3ccccc3C(F)(F)F)CC2)cc1)N1CCCCC1	n	n	29	n	n	n
SMILES	CHRM5 PAM	CHRM4 antagonist	M5 antag	CHRM5 agonist	CHRM4 PAM	CHRM4 agonist
COc1cccc(/C=C2\CCC(C3CCCC3)C2=O)c1 (stereo not drawn)	n	n	n	n	n	n
COCCCOc1ccnc(CS(=O)c2nc3ccccc3[nH]2)c1C (stereo not drawn)	n	n	n	n	n	n
COc1ccccc1NS(=O)(=O)c1ccc(C(=O)NCCCN2CCOCC2)cc1	n	n	n	n	n	n
COc1cccc(NC(=S)N(Cc2ccccn2)Cc2ccccc2Cl)c1	n	n	n	n	n	n
CS(=O)(=O)N(CC(=O)N1CCc2ccccc2C1)c1ccccc1Br	n	n	n	n	16	n
CC[N+](CC)(CC)CC(=O)Nc1c(C)cccc1C	n	35.5	n	29.6	n	n
COC(=O)c1ccccc1NC(=O)NCc1ccco1	n	n	n	n	n	n
COCCC(=O)N1CCC(Oc2ccc(C(=O)N3CCCCCCC3)cc2)CC1	n	n	n	n	n	n
C=CCNC(=S)Nc1ccccc1-c1nnc2n1CCCCC2	n	n	30	n	n	n
COc1cc2c(cc1OC)CN(C(=O)c1ccc(S(=O)(=O)N3CCCCC3)cc1)CC2	n	n	n	n	n	n
CCOc1cc(C(=O)Nc2ccc(N3CCN(C(C)=O)CC3)cc2)cc(OCC)c1OCC	18.1	n	n	n	n	n
CC1(c2ccc(OC(F)F)cc2)NC(=O)N(CC(=O)Nc2ccc(OC(F)F)cc2)C1=O (stereo not drawn)	n	n	n	26.7	n	38.0
COc1cccc(N2C(=NC(=O)COc3ccccc3)SC3CS(=O)(=O)CC32)c1 (stereo not drawn)	n	n	n	n	n	n
CCN(C(=O)c1ccc(C(C)(C)C)cc1)c1nnc(Cn2nnc3ccccc32)s1	n	29	33	n	n	n
COC(=O)c1cnc(Oc2c(Cl)cc(N)cc2Cl)cc1C(F)(F)F	18.9	n	n	n	n	n
CN1CCC(OC(=O)c2ccccc2)CC1	n	n	n	n	n	n
CC(=O)N1CCN(C(=O)c2ccc(OC3CCN(CCc4ccccc4)CC3)cc2)CC1	n	n	n	n	n	n
O=C(OCC(=O)N(C1CCCCC1)C1CCCCC1)c1ccc(Cl)nc1	n	n	n	n	n	n
O=C1Nc2ccc(Br)cc2C12NNc1ccccc1O2 (stereo not drawn)	n	n	31	n	n	n
Cc1ccc2c(Cl)c(C(=O)NCCCN3CCOCC3)sc2c1	n	n	n	n	n	n
CCCCN(CC)C(=O)c1cc2cc3ccc(OC)cc3nc2o1	42	n	n	n	n	n
CNc1sc(C(=O)c2ccc(F)cc2)c(N)c1-c1nc2ccccc2s1	n	32	n	n	n	n
CC(C)[N+](C)(CCOC(=O)C1c2ccccc2Oc2ccccc21)C(C)C	n	99.7	98.5	n	n	n
CC(Oc1ccc(Cl)cc1)C(=O)Nc1cccc(S(=O)(=O)N2CCCC2)c1 (stereo not drawn)	n	n	n	n	n	n
CC1=[N+](C)N(c2ccccc2)C(=O)C1N=C/C=C/c1ccccc1 (stereo not drawn)	n	58	n	n	n	n
COc1ccc(N2CC(C)Cn3c2nc2c3c(=O)n(Cc3ccc(C)cc3)c(=O)n2C)c(OC)c1 (stereo not drawn)	n	n	n	n	n	n
CCN(CC)CCNc1nc(-n2nc(C)cc2C)nc2sc3c(c12)CC(C)(C)OC3	n	n	n	n	n	n
